Experimental data reported in ChEMBL document CHEMBL1955840, “Proteasome inhibitors for cancer therapy” (Bioorg Med Chem, 2012).
pIC50: −log10 of the molar value.

Assays:
[1] = Inhibition of chymotrypsin-like activity of human liver 20S proteasome assessed as release of AMC using Suc-LLVY-AMC fluorogenic substrate after 15 mins preincubation measured every 1.5 mins for 20 mins by fluorescence analysis
Procedure, shortened: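 Proteasome partially purified from postmortem human liver, 6.7 µg/mL final, in 20 mM Tris–Cl pH 7.5, 0.04% SDS, 5% DMSO; activated by 15 min preincubation at 27 °C. Suc-LLVY-AMC added to 100 µM; AMC fluorescence (ex 360/em 460 nm) read every 1.5 min for 20 min at 27 °C. Rates per inhibitor concentration; IC50 by non-linear regression; mean S.D., n = 3–6.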

Chymotrypsinogen A = Chymotrypsinogen A (Bos taurus, UniProt P00766); experiment: Inhibition of bovine alpha-chymotrypsin
[2] = Inhibition of chymotrypsin-like activity of 20S proteasome in human MOLT4 cells assessed as release of AFC using MeOSuc-Phe-Leu-Phe-AFC substrate after 15 mins measured every 1.5 mins for 20 mins by fluorescence analysis; assay type: cell-based; conditions: MOLT-4
Procedure, shortened: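 Molt-4 human T-cell leukemia cells washed, resuspended at 6 × 10⁶ cells/mL in HEPES-buffered saline (pH 7.0) with KCl, NaCl, glucose, MgSO₄ and Na pyruvate. Fluorogenic AFC substrate at 100 µM, 0.6% DMSO final; incubated at 37 °C; AFC fluorescence (ex 420/em 490 nm) read every 1.5 min for 20 min. IC50 reported as mean S.D., n = 3–6.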

[3] = Inhibition of trypsin-like activity of 20S proteasome at 10 uM
Procedure, shortened: (§1)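 Percent inhibition measured at a single 10 µM concentration; averages of two independent experiments, each run in triplicate.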

PANC-1 = experiment: Antitumor activity against human PANC1 cells assessed as cell viability; assay type: functional, cell-based
Procedure, shortened: (§2)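 Tumor cell viability IC50 values; averages of two independent experiments, each performed in triplicate.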

DU-145 = experiment: Antitumor activity against human DU145 cells assessed as cell viability; assay type: functional, cell-based; procedure, shortened: as §2
SK-MEL-5 = experiment: Antitumor activity against human SK-MEL-5 cells assessed as cell viability; assay type: functional, cell-based; procedure, shortened: as §2
[4] = test system: Lewis lung carcinoma cell line; experiment: Antitumor activity against mouse LLC cells assessed as cell viability; assay type: functional, cell-based; procedure, shortened: as §2
MOLT-4 = experiment: Ratio of IC50 for chymotrypsin-like activity of 20S proteasome in human MOLT4 cells to IC50 for chymotrypsin-like activity of human liver 20S proteasome in cell-free assay; assay type: cell-based
Procedure, shortened: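 Cell-permeability index: IC50 against chymotrypsin-like activity in intact Molt-4 cells divided by IC50 against isolated human liver 20S proteasome, both from fluorogenic substrate cleavage assays.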

[5] = Antitumor activity against rat AT2 cells assessed as cell viability; assay type: functional, cell-based; procedure, shortened: as §2
MCF7 = experiment: Antitumor activity against human MCF7 cells assessed as cell viability; assay type: functional, cell-based; procedure, shortened: as §2
[6] = molecular target: Chymotrypsinogen A (Bos taurus) (UniProt P00766); experiment: Inhibition of bovine alpha-chymotrypsin at 10 uM; procedure, shortened: as §1
[7] = molecular target: T1, Calpain-1 catalytic subunit (Homo sapiens) (UniProt P07384); experiment: Inhibition of human calpain 1 at 10 uM; procedure, shortened: as §1
T1 sequence (whole entry): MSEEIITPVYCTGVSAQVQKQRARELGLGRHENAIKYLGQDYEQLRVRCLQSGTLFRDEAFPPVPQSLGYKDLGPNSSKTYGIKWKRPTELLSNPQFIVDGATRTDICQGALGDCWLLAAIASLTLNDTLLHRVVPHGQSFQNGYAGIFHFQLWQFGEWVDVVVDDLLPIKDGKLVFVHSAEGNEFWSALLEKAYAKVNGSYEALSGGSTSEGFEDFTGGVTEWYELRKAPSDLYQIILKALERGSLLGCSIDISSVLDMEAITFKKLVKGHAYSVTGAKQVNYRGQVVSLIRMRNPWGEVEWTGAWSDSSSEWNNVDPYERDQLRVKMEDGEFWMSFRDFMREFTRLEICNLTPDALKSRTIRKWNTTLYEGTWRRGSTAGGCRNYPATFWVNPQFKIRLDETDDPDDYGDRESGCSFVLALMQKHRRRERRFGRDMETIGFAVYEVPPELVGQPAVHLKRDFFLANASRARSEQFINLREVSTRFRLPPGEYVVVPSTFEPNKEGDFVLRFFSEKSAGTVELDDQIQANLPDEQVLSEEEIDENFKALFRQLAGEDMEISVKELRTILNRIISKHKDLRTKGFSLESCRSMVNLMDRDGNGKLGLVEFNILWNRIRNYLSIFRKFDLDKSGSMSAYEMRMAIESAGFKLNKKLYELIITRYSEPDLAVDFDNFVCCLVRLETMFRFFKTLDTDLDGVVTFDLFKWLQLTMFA

OVCAR-3 = experiment: Antitumor activity against human OVCAR3 cells assessed as cell viability; assay type: functional, cell-based; procedure, shortened: as §2

## CC(C)C[C@@H](C=O)NC(=O)[C@H](CCCN/C(N)=N/[N+](=O)[O-])NC(=O)C(CCCCCCCCN1C(=O)c2ccccc2C1=O)C1CCCC1 (stereo not given in full)
[1]
  pIC50: 8.70

## CC(C)C[C@@H](C=O)NC(=O)[C@H](CCCN/C(N)=N/[N+](=O)[O-])NC(=O)C(CCCCCCCCC#N)C1CCCC1 (stereo not given in full)
[1]
  pIC50: 8.22

## CC(C)C[C@H](NC(=O)[C@H](CCCN/C(N)=N/[N+](=O)[O-])NC(=O)C(CCCCCCCCC#N)C1CCCC1)C(=O)C(=O)NCCNS(=O)(=O)c1ccccc1 (stereo not given in full)
[1]
  pIC50: 9.00

## CC(C)C[C@H](NC(=O)[C@H](CCCN/C(N)=N/[N+](=O)[O-])NC(=O)C(CCCCCCCCC#N)C1CCCC1)B1OC(C)(C)C(C)(C)O1 (stereo not given in full)
[1]
  pIC50: 8.22

## CC(C)C[C@H](NC(=O)[C@H](CCCN=C(N)N[N+](=O)[O-])NC(=O)C(CCCCCCCCC#N)C1CCCC1)B1O[C@@H]2[C@@H]3C[C@H](C[C@]2(C)O1)C3(C)C (mixture of isomers)
Chymotrypsinogen A
  pIC50: < 5.00

## CC(C)C[C@H](NC(=O)[C@H](CCCN/C(N)=N/[N+](=O)[O-])NC(=O)C(CCCCCCCCC#N)C1CCCC1)B1O[C@@H]2[C@@H]3C[C@H](C[C@]2(C)O1)C3(C)C (mixture of isomers)
[2]
  pIC50: 6.62
[3]
  inhibition: 0%
PANC-1
  pIC50: 6.55
DU-145
  pIC50: 6.53
[1]
  pIC50: 8.46
SK-MEL-5
  pIC50: 7.07
[4]
  pIC50: 6.23
MOLT-4
  Ratio IC50: 69
[5]
  pIC50: < 6.00
MCF7
  pIC50: 6.37
[6]
  inhibition: 24%
[7]
  inhibition: 2%
OVCAR-3
  pIC50: 7.16

## CC(C)C[C@H](NC(=O)[C@H](CCCN/C(N)=N/[N+](=O)[O-])NC(=O)C(CCCCCCCCN1C(=O)c2ccccc2C1=O)C1CCCC1)B1O[C@@H]2[C@@H]3C[C@H](C[C@]2(C)O1)C3(C)C (mixture of isomers)
[2]
  pIC50: 7.15
[3]
  inhibition: 20%
PANC-1
  pIC50: 6.74
DU-145
  pIC50: 6.78
[1]
  pIC50: 8.46
SK-MEL-5
  pIC50: 7.09
[4]
  pIC50: 6.29
MOLT-4
  Ratio IC50: 20
[5]
  pIC50: < 6.00
MCF7
  pIC50: 6.53
[6]
  inhibition: 30%
Chymotrypsinogen A
  pIC50: < 5.00
[7]
  inhibition: 11%
OVCAR-3
  pIC50: 7.54

## CC(C)C[C@H](NC(=O)[C@H](CCCN/C(N)=N/[N+](=O)[O-])NC(=O)C(CCCCCCCCC#N)C1CCCC1)B(O)O (mixture of isomers)
[2]
  pIC50: 5.13
[3]
  inhibition: 5%
[1]
  pIC50: 8.06
MOLT-4
  Ratio IC50: 840
[6]
  inhibition: 30%

## CC(C)C[C@H](NC(=O)[C@H](CCCNC(=N)N[N+](=O)[O-])NC(=O)C(CCCCCCCCC#N)C1CCCC1)B(O)O (mixture of isomers)
Chymotrypsinogen A
  pIC50: < 5.00

## CC(C)C[C@H](NC(=O)[C@H](CCCN/C(N)=N/[N+](=O)[O-])NC(=O)C(CCCCCCCCN1C(=O)c2ccccc2C1=O)C1CCCC1)B(O)O (mixture of isomers)
[2]
  pIC50: 5.55
[3]
  inhibition: 24%
[1]
  pIC50: 8.39
MOLT-4
  Ratio IC50: 690
[6]
  inhibition: 2%
Chymotrypsinogen A
  pIC50: < 5.00
[7]
  inhibition: 0%
